Reference: ChEMBL document CHEMBL5214904, “Design, Synthesis, and Biological Evaluation of Boron-Containing Macrocyclic Polyamines and Their Zinc(II) Complexes for Boron Neutron Capture Therapy” (J Med Chem, 2021)

What was measured:
[1] = Drug uptake in human A549 cells assessed as increase in intracellular boron atoms at 30 uM measured after 24 hrs by ICP-MS analysis; format: ADME, cell-based; conditions: a549, 24 h
Summary of the method: (§1)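 Cells seeded at 5 × 10^5/well and grown overnight at 37 °C, 5% CO2, normoxic. A549 in DMEM/10% FBS; HeLa S3 in MEM/10% FBS. Exposed to 30 μM compound for 24 h. Cells washed with PBS ×3 and digested in 60% HNO3 for 24 h at room temperature, then diluted, centrifuged and filtered. Total boron (10B+11B) measured by ICP-MS and normalized per cell from hemocytometer counts of a parallel well. Mean ± SD of triplicates.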

Calf thymus DNA [2] = test: Binding affinity to calf thymus DNA assessed as stabilization by measuring change in melting temperature at ratio of 5 by UV/vis spectrophotometric; format: nucleic-acid assay; conditions: Bos taurus
Calf thymus DNA [3] = test: Binding affinity to calf thymus DNA assessed as stabilization by measuring change in melting temperature at ratio of 1 by UV/vis spectrophotometric; format: nucleic-acid assay; conditions: Bos taurus
[4] = Drug uptake in human A549 cells assessed as increase in intracellular boron concentration measured per cell at 30 uM measured after 24 hrs by ICP-MS analysis; format: ADME, cell-based; conditions: a549, 24 h; summary of the method: as §1
[5] = Drug uptake in human HeLa S3 cells assessed as increase in intracellular boron concentration measured per cell at 30 uM measured after 24 hrs by ICP-MS analysis; format: ADME, cell-based; conditions: hela s3, 24 h; summary of the method: as §1
Calf thymus DNA [6] = test: Binding affinity to calf thymus DNA assessed as stabilization by measuring change in melting temperature at ratio of 0.1 by UV/vis spectrophotometric; format: nucleic-acid assay; conditions: Bos taurus
Calf thymus DNA [7] = test: Binding affinity to calf thymus DNA assessed as stabilization by measuring change in melting temperature at ratio of 0.2 by UV/vis spectrophotometric; format: nucleic-acid assay; conditions: Bos taurus

Structure (SMILES)	Drug uptake [1]	ΔTm (Calf thymus DNA [2]) [°C]	ΔTm (Calf thymus DNA [3]) [°C]	Drug uptake [4]	further results
c1cc(B2OC3(CCCCC3)C3(CCCCC3)O2)ccc1CN1CCNCCNCC1	Active	–	–	–	–
c1cc(CN2CCNCCNCCNCC2)cc(B2OC3(CCCCC3)C3(CCCCC3)O2)c1	–	6	1	Active	–
c1cc(CN2CCNCCNCC2)cc(B2OC3(CCCCC3)C3(CCCCC3)O2)c1	Active	–	–	Active	–
c1cc(B2OC3(CCCCC3)C3(CCCCC3)O2)ccc1CN1CCNCCNCCNCCNCC1	–	8	3	Active	Drug uptake [5]: > 2.5 fmol
NCCCCNCCCN	–	–	–	–	ΔTm (Calf thymus DNA [6]): 7 °C; ΔTm (Calf thymus DNA [7]): 12 °C
